Screens deposited in PubChem by The Scripps Research Institute Molecular Screening Center.
Rows were chosen to be rich in hits. Some 3.9% of all compounds tested hit in one or more screens of this group.
TAAR1 antag: antagonists of human TAAR1; AID 624466; 360,000 compounds, 1.5% hits; Q96RJ0; inhibition, % at 3 µM; CHO RD-HGA16 TAAR1, Fluo-8 calcium fluorescence, antagonist;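 active = inhibition above a per-plate cutoff, the mean inhibition of test compounds on that plate plus 3 SD, cut at about 49% in these data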
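Test system: CHO RD-HGA16 cells bearing hTAAR1 | Reagent: β-PEA, EC80 | Compound dosing: 3 µM, single point | Schedule: Dye loading 75 min at 37 °C, then 30 min room temperature | Signal: Calcium fluorescence with Fluo-8 | Evaluation: Percent inhibition of PEA-evoked calcium signal, max/basal emission ratio | Control set: DMSO-only wells and EC80 β-PEA-stimulated wells | Repeats: Singlicate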
M1 antag: blocks human M1 muscarinic receptor; P11229; CHO-K1 hM1, Fluo-8 calcium fluorescence, ACh EC80 antagonist; inhibition, % at 3 µM; 360,000 compounds, 1.3% hits; AID 588852;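 active = percent inhibition above its own plate's cutoff, namely the mean of that plate's compound wells plus 3 SD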;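 also: peak over basal fluorescence ratio during 140 s after agonist addition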
Target sequence (P11229 whole entry, looked up): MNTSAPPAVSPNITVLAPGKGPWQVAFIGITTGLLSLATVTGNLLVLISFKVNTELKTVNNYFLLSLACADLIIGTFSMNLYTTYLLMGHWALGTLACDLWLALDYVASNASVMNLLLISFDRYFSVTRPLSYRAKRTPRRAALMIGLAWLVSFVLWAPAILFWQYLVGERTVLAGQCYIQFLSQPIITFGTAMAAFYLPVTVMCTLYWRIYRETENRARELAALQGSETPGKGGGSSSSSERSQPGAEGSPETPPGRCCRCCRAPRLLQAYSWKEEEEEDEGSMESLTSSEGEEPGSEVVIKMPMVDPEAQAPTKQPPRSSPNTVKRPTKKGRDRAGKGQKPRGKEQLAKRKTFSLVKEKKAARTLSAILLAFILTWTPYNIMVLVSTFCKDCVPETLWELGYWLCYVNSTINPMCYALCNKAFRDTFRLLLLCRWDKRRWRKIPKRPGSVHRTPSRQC
HTR2A ag: activates the mouse 5-HT2A serotonin receptor. P35363. 360,000 compounds, 0.66% hits. CHO-K1 mHTR2A beta-arrestin complementation, luminescence; percent of 30 µM serotonin response. activation, % at 7.6 µM. AID 624169;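 active = activation above a run cutoff, the mean activation of all tested compounds plus 3 SD, cut at about 14% in these data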
M1 ag: activates human CHRM1 receptor; P11229; CHO-K1 hM1, Fluo-8 calcium fluorescence, agonist mode; 0% DMSO, 100% acetylcholine EC100; activation, % at 3 µM; 360,000 compounds, 0.33% hits;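 active = activation above the run's mean compound activation plus 3 SD, cut at about 16% in these data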;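 also: peak over basal fluorescence ratio within a 140 s kinetic read after compound addition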
TAAR1 ag: agonists of human TAAR1; Q96RJ0; CHO RD-HGA16 TAAR1, Fluo-8 calcium fluorescence; vehicle wells 0%, saturating PEA agonist 100%; activation, % at 3 µM; 360,000 compounds, 0.99% hits; AID 624467;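 active = activation above the mean activation of all test compounds in the run plus 3 SD, cut at about 38% in these data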
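Benchmarks: low control DMSO, high control PEA (EC100); System: CHO RD-HGA16 cells carrying human TAAR1 plus Gα16; Detection: Fluo-8 fluorescence, 5 s baseline then 140 s kinetic read; Schedule: 17-24 h plating, Fluo-8 75 min 37 °C, 30 min RT; Read-out basis: % activation from peak over basal fluorescence ratio, DMSO-to-PEA scaled.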
CHRM1 PAM: potentiates human M1 receptor response to acetylcholine. P11229. 360,000 compounds, 0.088% hits. activation, % at 3 µM. CHO-K1 hM1, Fluo-8 calcium fluorescence, ACh EC20; 0% = ACh EC20, 100% = maximal ACh; in the data active = activation above about 19%, passing the limit was not always enough
Numbers stand for hits.

Results for COc1ccc(CN2C(=O)C(CC(=O)NC3CCCCC3)CC(C(=O)N(C)C)=C2C)cc1 (stereo not drawn) ?
TAAR1 antag: inactive; M1 antag: inactive; HTR2A ag: inactive; M1 ag: inactive; TAAR1 ag: inactive; CHRM1 PAM: inactive

What do the screens show for `Cc1ccc2c(c1)C(=O)N1[C@H]3c4ccccc4OC[C@@H]3[C@H](c3ccccc3)[C@]1(C)C(=O)N2`?
M1 antag: 65; HTR2A ag: inactive; M1 ag: inactive; CHRM1 PAM: inactive

How did CC(C)C[C@H](NC(=O)c1cccs1)C(=O)N1CCC[C@H]1C(=O)NCc1ccccc1 do in these assays?
TAAR1 antag: inactive; TAAR1 ag: inactive

What do the screens show for `CC(Nc1ncnc2ccccc12)c1ccccc1` (stereo not drawn)?
TAAR1 antag: inactive; M1 antag: 26.6; HTR2A ag: inactive; M1 ag: inactive; TAAR1 ag: inactive; CHRM1 PAM: inactive

How did Cc1sc2c(c1C)CN(CCN1CCOCC1)CN2C(=O)c1ccccc1 do in these assays?
TAAR1 antag: inactive; M1 antag: inactive; HTR2A ag: inactive; M1 ag: inactive; TAAR1 ag: inactive; CHRM1 PAM: inactive

How did C[C@@]12C(=O)Nc3ccc(Br)cc3C(=O)N1[C@H]1c3ccccc3OC[C@@H]1[C@@H]2c1ccccc1 do in these assays?
M1 antag: 27; HTR2A ag: inactive; M1 ag: inactive; CHRM1 PAM: inactive

Results for c1ccc2c(CCNc3ncnc4nc[nH]c34)cccc2c1 ?
TAAR1 antag: 67.3; M1 antag: 54.4; HTR2A ag: inactive; M1 ag: inactive; TAAR1 ag: inactive; CHRM1 PAM: inactive

Results for O=C(CCS(=O)(=O)c1cccs1)Nc1ccc(C(=O)NCc2ccc(F)cc2)cc1 ?
TAAR1 antag: inactive; M1 antag: inactive; HTR2A ag: inactive; M1 ag: inactive; TAAR1 ag: inactive; CHRM1 PAM: inactive

How did C[n+]1c(-c2ccccc2)cc2c(=Cc3ccc([N+](=O)[O-])cc3)c3ccccc3n21 do in these assays?
TAAR1 antag: inactive; M1 antag: 42; HTR2A ag: inactive; M1 ag: inactive; TAAR1 ag: inactive; CHRM1 PAM: inactive

Results for Cc1cccc(NC(=O)CSc2nnc3ccc(-c4ccccn4)nn23)c1 ?
TAAR1 antag: inactive; M1 antag: inactive; HTR2A ag: inactive; M1 ag: inactive; TAAR1 ag: inactive; CHRM1 PAM: inactive

What do the screens show for `O=C(NCCc1ccccc1)C1COc2ccccc2O1` (stereo not drawn)?
TAAR1 antag: inactive; M1 antag: inactive; HTR2A ag: inactive; M1 ag: inactive; TAAR1 ag: inactive; CHRM1 PAM: inactive

What do the screens show for `CCSc1nsc(NC(=O)Nc2cccc(F)c2)n1`?
TAAR1 antag: inactive; M1 antag: 37.7; HTR2A ag: inactive; M1 ag: inactive; TAAR1 ag: inactive; CHRM1 PAM: inactive

How did CC(CN(C)C)CN1c2ccccc2CCc2ccccc21 (stereo not drawn) do in these assays?
TAAR1 antag: inactive; M1 antag: 98; HTR2A ag: inactive; M1 ag: inactive; TAAR1 ag: inactive; CHRM1 PAM: inactive

What do the screens show for `C=CC[C@@H](CC(=O)N[C@H](CO)Cc1ccccc1)C(=O)N[C@H](COC(=O)[C@@H](CC=C)CC(=O)OC(C)(C)C)Cc1c[nH]c2ccccc12`?
TAAR1 antag: 65; M1 antag: inactive; HTR2A ag: inactive; M1 ag: inactive; TAAR1 ag: inactive; CHRM1 PAM: inactive

How did O=c1cc(-c2ccccc2Cl)oc2c(NS(=O)(=O)c3cc(Cl)cc(Cl)c3O)ccc(O)c12 do in these assays?
M1 antag: inactive; HTR2A ag: inactive; M1 ag: inactive; CHRM1 PAM: inactive

What do the screens show for `CCOC(=O)N1CCC(NC2CCCCCCC2)CC1`?
TAAR1 antag: inactive; M1 antag: 74; HTR2A ag: inactive; M1 ag: inactive; TAAR1 ag: inactive; CHRM1 PAM: inactive

How did Fc1ccc(/C=C2\CCCC3=C2Nc2ncnn2C3c2ccc(F)cc2)cc1 (stereo not drawn) do in these assays?
TAAR1 antag: 64.6; M1 antag: 31.7; HTR2A ag: inactive; M1 ag: inactive; TAAR1 ag: inactive; CHRM1 PAM: inactive

What do the screens show for `Cn1nnnc1SCC(=O)Nc1cc(S(=O)(=O)N2CCCCC2)ccc1Cl`?
TAAR1 antag: inactive; M1 antag: inactive; HTR2A ag: inactive; M1 ag: inactive; TAAR1 ag: inactive; CHRM1 PAM: inactive

What do the screens show for `CN(C)S(=O)(=O)c1cccc(N=c2scc(-c3ccc4c(c3)NC(=O)CO4)n2CC2CCCO2)c1` (stereo not drawn)?
TAAR1 antag: 53; M1 antag: inactive; HTR2A ag: inactive; M1 ag: inactive; TAAR1 ag: inactive; CHRM1 PAM: inactive

What do the screens show for `CCOC(=O)c1c(C)[nH]c(C)c1S(=O)(=O)N1CCOCC1`?
TAAR1 antag: inactive; M1 antag: inactive; HTR2A ag: inactive; M1 ag: inactive; TAAR1 ag: inactive; CHRM1 PAM: inactive

How did CC1C(=O)N(Cc2cn(CCC3OCCO3)nn2)CCS(=O)(=O)N1Cc1ccc(-c2ccc(Cl)cc2)cc1 (stereo not drawn) do in these assays?
TAAR1 antag: 52; M1 antag: inactive; HTR2A ag: inactive; M1 ag: inactive; TAAR1 ag: inactive; CHRM1 PAM: inactive

What do the screens show for `COc1ccc(CN2CCN(Cc3ccccc3F)CC2)c(OC)c1`?
TAAR1 antag: inactive; M1 antag: inactive; HTR2A ag: inactive; M1 ag: inactive; TAAR1 ag: inactive; CHRM1 PAM: inactive

Results for CN(N=Cc1ccccc1O)C(=O)c1ccccc1N ?
TAAR1 antag: inactive; TAAR1 ag: inactive

How did COc1ccc(CCNC(=O)COC(=O)c2cc(=O)[nH]c3ccccc23)cc1 do in these assays?
TAAR1 antag: inactive; M1 antag: inactive; HTR2A ag: inactive; M1 ag: inactive; TAAR1 ag: inactive; CHRM1 PAM: inactive

How did Cc1c2cc(O)c(=O)cc-2oc2cc(O)c(O)cc12 do in these assays?
TAAR1 antag: inactive; M1 antag: inactive; HTR2A ag: inactive; M1 ag: inactive; TAAR1 ag: 205; CHRM1 PAM: inactive

What do the screens show for `O=C(NCCCc1ccccc1)c1cncc(Br)c1`?
TAAR1 antag: inactive; M1 antag: inactive; HTR2A ag: inactive; M1 ag: inactive; TAAR1 ag: inactive; CHRM1 PAM: inactive

Results for COC(=O)C(Cc1c[nH]c2ccccc12)NC(C)=O (stereo not drawn) ?
TAAR1 antag: inactive; M1 antag: inactive; HTR2A ag: inactive; M1 ag: inactive; TAAR1 ag: inactive; CHRM1 PAM: inactive
